The source made the active and inactive calls. The calls are words filed in the database; no cut-off is given here.
Tests used:
[1] = molecular target: T1, Protein deacetylase HDAC6 (Homo sapiens, UniProt Q9UBN7); assay: Inhibition of full length human N-terminal GST-tagged HDAC6 using fluorogenic acetylated peptide as substrate incubated for 30 mins by fluorescence plate reader assay
T1 sequence (Q9UBN7 whole entry): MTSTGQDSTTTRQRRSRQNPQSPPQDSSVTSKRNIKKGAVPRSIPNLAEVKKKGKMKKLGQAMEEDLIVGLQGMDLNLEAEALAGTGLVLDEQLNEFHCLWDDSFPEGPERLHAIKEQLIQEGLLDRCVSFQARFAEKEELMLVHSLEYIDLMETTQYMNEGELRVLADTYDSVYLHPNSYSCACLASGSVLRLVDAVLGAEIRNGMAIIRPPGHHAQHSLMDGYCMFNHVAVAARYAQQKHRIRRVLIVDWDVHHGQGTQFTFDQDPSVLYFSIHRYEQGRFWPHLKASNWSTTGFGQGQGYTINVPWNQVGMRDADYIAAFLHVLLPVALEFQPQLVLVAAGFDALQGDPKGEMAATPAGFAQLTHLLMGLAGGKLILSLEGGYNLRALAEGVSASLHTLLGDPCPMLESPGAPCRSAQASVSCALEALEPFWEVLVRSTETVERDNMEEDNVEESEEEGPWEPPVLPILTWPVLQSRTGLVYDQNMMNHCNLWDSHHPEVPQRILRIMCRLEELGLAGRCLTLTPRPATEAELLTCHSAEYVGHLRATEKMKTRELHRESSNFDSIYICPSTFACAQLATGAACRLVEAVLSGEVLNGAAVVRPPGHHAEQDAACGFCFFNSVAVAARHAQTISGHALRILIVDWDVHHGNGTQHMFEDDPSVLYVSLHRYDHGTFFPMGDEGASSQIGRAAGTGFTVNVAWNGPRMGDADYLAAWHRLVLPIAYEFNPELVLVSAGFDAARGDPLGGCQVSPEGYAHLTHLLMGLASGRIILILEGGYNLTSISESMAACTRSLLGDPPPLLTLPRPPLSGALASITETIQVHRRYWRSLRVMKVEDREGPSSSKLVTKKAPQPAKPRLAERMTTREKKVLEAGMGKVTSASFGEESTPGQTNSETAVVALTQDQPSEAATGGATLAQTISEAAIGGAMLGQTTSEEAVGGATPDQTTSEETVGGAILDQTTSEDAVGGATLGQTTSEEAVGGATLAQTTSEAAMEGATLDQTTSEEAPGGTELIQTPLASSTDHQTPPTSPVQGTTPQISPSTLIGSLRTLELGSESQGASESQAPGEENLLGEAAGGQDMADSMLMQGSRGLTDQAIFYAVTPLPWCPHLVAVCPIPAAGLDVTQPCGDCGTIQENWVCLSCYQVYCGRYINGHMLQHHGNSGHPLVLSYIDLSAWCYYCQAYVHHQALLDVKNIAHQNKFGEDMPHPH

[2] = molecular target: T2, Histone-lysine N-methyltransferase EHMT2 (Homo sapiens) (UniProt Q96KQ7); assay: Inhibition of G9A in human MM1.S cells assessed as decrease in H3K9Me2 levels > 1 uM after 48 hrs by Western blot analysis; format: cell-based; conditions: dose microM >1, time 48.0 hrs
T2 sequence (whole entry): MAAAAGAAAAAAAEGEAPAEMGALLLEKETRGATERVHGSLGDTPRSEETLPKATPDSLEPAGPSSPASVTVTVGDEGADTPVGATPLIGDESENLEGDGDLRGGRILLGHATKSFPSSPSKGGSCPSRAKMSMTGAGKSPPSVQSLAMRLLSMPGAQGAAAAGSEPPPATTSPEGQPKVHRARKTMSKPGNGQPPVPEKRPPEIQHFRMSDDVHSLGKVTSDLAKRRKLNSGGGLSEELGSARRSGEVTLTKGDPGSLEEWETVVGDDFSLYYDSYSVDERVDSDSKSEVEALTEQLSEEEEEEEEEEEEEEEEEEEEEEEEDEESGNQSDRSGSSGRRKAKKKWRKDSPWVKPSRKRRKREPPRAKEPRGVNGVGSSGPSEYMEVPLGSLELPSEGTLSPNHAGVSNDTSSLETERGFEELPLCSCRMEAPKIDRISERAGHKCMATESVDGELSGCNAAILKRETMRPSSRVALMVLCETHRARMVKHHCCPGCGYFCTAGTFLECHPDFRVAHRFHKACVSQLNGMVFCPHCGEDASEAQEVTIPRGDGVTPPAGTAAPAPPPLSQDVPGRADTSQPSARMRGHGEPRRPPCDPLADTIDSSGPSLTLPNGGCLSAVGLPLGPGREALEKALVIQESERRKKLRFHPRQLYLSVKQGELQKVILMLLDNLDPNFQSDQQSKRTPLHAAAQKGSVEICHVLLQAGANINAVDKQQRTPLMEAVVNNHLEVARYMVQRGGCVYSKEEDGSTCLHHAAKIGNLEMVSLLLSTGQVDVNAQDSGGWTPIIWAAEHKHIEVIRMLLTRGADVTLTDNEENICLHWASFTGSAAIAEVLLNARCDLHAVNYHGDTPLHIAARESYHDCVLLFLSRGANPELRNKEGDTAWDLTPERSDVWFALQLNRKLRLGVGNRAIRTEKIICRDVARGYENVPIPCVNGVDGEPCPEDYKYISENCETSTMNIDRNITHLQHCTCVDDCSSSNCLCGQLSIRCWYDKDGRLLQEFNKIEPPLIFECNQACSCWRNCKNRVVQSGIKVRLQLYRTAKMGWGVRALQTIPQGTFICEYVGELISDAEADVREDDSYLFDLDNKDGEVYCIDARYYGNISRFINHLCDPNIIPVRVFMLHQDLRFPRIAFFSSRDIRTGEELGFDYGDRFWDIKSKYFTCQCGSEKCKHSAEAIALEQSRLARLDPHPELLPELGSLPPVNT
How it was run: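 MM1.S cells exposed 48 h across a concentration range. Global H3K9Ac and H3K9me2 read by Western blot; run in duplicate.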

[3] = Apparent oral clearance in BALB/c RAG2-/- gammaC-/- mouse at 10 mg/kg, ip using 80% saline 10% Tween20 and 10% DMSO formulation measured up to 24 hrs by UPLC-triple quadrupole MS analysis; format: ADME, organism-based; conditions: in vivo
[4] = AUC (0 to 24 hrs) in BALB/c RAG2-/- gammaC-/- mouse at 10 mg/kg, ip measured up to 24 hrs by UPLC-triple quadrupole MS analysis; format: ADME, organism-based; design: route intraperitoneal, dose 10 mg/kg, time <=24; conditions: in vivo
CYP2C9 = CYP2C9 (Homo sapiens, UniProt P11712); assay: Inhibition of CYP2C9 in human liver microsomes at 10 uM incubated for 10 mins in presence of NADPH by LC-MS/MS analysis relative to control; format: ADME
[5] = Stability of the compound in human pooled hepatocytes assessed as parent compound remaining incubated for 60 mins; format: ADME, cell-based, Hepatocyte; conditions: read-out: Stabilty
[6] = Half life in BALB/c RAG2-/- gammaC-/- mouse at 10 mg/kg, ip using 80% saline 10% Tween20 and 10% DMSO formulation measured up to 24 hrs by UPLC-triple quadrupole MS analysis; format: ADME, organism-based; conditions: in vivo

CYP2C9, sequence (P11712 whole entry): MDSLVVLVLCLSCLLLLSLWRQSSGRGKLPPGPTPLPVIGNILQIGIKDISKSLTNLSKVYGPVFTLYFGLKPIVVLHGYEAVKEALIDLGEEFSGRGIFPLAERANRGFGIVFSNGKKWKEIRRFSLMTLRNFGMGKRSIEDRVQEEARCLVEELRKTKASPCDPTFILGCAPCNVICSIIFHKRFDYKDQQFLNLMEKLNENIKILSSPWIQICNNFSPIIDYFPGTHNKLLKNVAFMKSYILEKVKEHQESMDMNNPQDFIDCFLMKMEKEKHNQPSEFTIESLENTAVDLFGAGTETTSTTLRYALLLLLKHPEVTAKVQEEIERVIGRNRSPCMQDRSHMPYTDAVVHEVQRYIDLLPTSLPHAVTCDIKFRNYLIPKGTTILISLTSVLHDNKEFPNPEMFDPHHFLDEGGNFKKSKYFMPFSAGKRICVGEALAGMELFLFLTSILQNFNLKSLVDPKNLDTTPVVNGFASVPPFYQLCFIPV

SMILES	IC50 [1]	inhibition [2]	CL/F [3]	AUC(0-t) [4]	inhibition at 10 min, 10 µM (CYP2C9)	remaining at 1 h [5]	half-life [6]
COc1cc2c(NCC3CCN(c4ncc(C(=O)NO)cn4)CC3)cc(-c3ccc(C)o3)nc2cc1OCCCN1CCCC1	152 nM	Active	–	–	–	–	–
COc1cc2nc(-c3ccc(C)o3)cc(NCC3CCN(c4ncc(C(=O)NO)cn4)CC3)c2cc1OC	–	–	8.83 mL/min	0.591 µM·h	0%	50.8%	8.46 h
